# TNAP inh noacc = human TNAP enzyme inhibitors, primary screen, biochemical, luminescent, no phosphate acceptor, uHTS | Alkaline phosphatase, tissue-nonspecific isozyme (Homo sapiens), P05186 | purified TNAP, CDP-star luminescence, 30 min | inhibition, % at 20 µM | 200,000 tested, 0.26% active;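 active = tissue-nonspecific alkaline phosphatase inhibition above about 50% at 20 µM in the single-dose screen, limit read from the data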;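 also: 0% = DMSO negative control and 100% = EDTA positive control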
# TNAP act hiacc = TNAP activators at high phosphate acceptor level, primary screen, biochemical, luminescence, uHTS; activation factor at 20 µM; purified TNAP, CDP-star luminescence, 1 M DEA, 30 min; hits give high values; 0 = EDTA background, 1 = DMSO-only activity; 200,000 tested, under 10 active;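 active = activation factor at least 2 at 20 µM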
#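 Dosing: 20 µM single point. System: human TNAP. Amount: TNAP 1/800 final. Incubation: 30 min, room temperature. Read-out: TNAP activation factor scaled between EDTA and DMSO control wells. Signal: luminescence from CDP-star hydrolysis. Medium: 1 M DEA, pH 9.8, Mg2+, Zn2+. Control set: EDTA negative control, DMSO positive control.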
# PMI activator = activators of human PMI, primary screen, biochemical, fluorescence intensity, near-Km mannose 6-phosphate | activation factor at 20 µM | Mannose-6-phosphate isomerase (Homo sapiens), P34949 | 190,000 tested, 0.005% active | purified human PMI, coupled resazurin fluorescence, 20 min; hits give high values; 1 = vehicle control, 0 substrate-free wells;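 active = activation factor of 2 or more at 20 µM, relative to plate controls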
# Target sequence (P34949 whole entry, looked up): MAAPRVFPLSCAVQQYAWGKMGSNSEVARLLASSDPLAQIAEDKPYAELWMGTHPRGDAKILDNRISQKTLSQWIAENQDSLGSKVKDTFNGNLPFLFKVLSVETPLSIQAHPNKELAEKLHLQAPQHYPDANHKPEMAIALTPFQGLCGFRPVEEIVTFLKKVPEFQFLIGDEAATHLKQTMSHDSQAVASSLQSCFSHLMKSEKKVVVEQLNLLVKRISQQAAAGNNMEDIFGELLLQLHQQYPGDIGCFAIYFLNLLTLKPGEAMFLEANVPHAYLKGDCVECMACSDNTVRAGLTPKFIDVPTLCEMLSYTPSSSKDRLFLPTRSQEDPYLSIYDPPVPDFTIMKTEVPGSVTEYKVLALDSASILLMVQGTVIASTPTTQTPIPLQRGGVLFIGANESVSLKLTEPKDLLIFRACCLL
# TNAP inh hi DEA = human TNAP enzyme inhibitors, primary screen, biochemical, luminescent, high phosphate acceptor level, uHTS; Alkaline phosphatase, tissue-nonspecific isozyme (Homo sapiens), P05186; purified TNAP, CDP-star luminescence, 1 M DEA; inhibition, % at 20 µM; 200,000 tested, 0.03% active; AID 1135, 2008;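 active = over 50% inhibition of tissue-nonspecific alkaline phosphatase at 20 µM in the single-dose screen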;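 also: plate controls were DMSO wells for no effect and EDTA-quenched wells as full inhibition for full effect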
# PMI act satM6P = human PMI activators, high substrate, primary screen, biochemical, fluorescence intensity, near-saturating mannose 6-phosphate; Mannose-6-phosphate isomerase (Homo sapiens), P34949; activation factor at 20 µM; coupled PMI enzyme assay, resazurin fluorescence, 20 min; hits give high values; 1 = untreated enzyme, 0 = substrate-free blank; 190,000 tested, 0.34% active;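 active = activation factor of 2 or more at 20 µM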
#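 Material: human phosphomannose isomerase with PGI, G6PDH, diaphorase coupling enzymes / Reagent: Man-6-P substrate 1.0 mM / Dosing: single compound dose of 20 µM, 1% DMSO final / Incubation: enzyme reaction with compound 20 min at room temperature / Signal: resorufin fluorescence (Ex 544/Em 590 nm) from resazurin via diaphorase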
# * marks the source's active call; other numbers are inactive results. Only some compounds are listed: those with a hit (about 0.62% of all), similar ones and a draw of the others.
SMILES,TNAP inh noacc,TNAP act hiacc,PMI activator,TNAP inh hi DEA,PMI act satM6P
NN/C(=C\[N+](=O)[O-])Nc1ccc(Cl)cc1,-6,1,1.5,5,2*
CCC(=O)n1nc(-c2ccc(OC)cc2)nc1SC,54*,1,1,3,1.1
COc1ccc(OC)c(S(=O)(=O)N2CCC(C(=O)N3CCOCC3)CC2)c1,-5,1,0.9,-2,0.9
COc1cc(OC)cc(-c2cc(N3C(=O)Nc4ccccc4N3O)n[nH]2)c1,-19,1,0.9,-2,1
Cc1onc(-c2c(F)cccc2Cl)c1C(N)=S,-14,1.1,1,-7,0.9
CCOC(=O)c1c(/N=C/N(C)C)sc(/C=N/Nc2ccccc2)c1-c1ccc(Cl)cc1,1,1,1.5,3,2.1*
CSCc1cc(N2CCOCC2)nc(SCc2ccc(Cl)c(Cl)c2)n1,-5,1,1.2,-3,2*
CCOC(=O)/C=c1\s/c(=C\c2ccc3cc(OC)ccc3c2)c(=O)n1CC(=O)NCc1ccc2c(c1)OCO2,-7,1,1,1,1
Cc1ccc(S(=O)(=O)N/N=C\c2cc([N+](=O)[O-])ccc2Cl)cc1,-13,1,1.5,0,2*
CCCCCCCC[n+]1c(C)n(-c2ccccc2)c2ccc(NC(C)=O)cc21,-10,1.1,1.2,-8,1.1
Cc1cccc(C(C)Nc2ccc([N+](=O)[O-])cn2)c1 (centres undefined),-3,1,0.9,0,0.9
CCOC(=O)/C=C(/C)N1N=C(c2ccc(OC)cc2)CC1c1cccc([N+](=O)[O-])c1 (centres undefined),-19,1,1.6,0,2.3*
CNC(=S)NCCc1cc2c(OC)ccc(OC)c2[nH]c1=O,-12,1.1,0.9,-6,0.6
COc1ccccc1N1CCN(C(=O)CSc2nc(-c3ccccc3)cc(=O)[nH]2)CC1,-11,1,1,-2,1.1
N#CC1=C(c2ccc(-c3ccccc3)cc2)COC1=O,-21,1,1.7,-1,2.4*
CCN(CC)c1ccc(N=Nc2nn(C)c(C)c2[N+](=O)[O-])cc1,37,0.4,0.9,56*,0.9
O=C1Cc2cc(CCN3CCN(c4nsc5ccccc45)CC3)c(Cl)cc2N1,-7,1,1.2,-3,1.1
CCc1ccccc1NC(=O)CSc1nc(-c2ccccc2)nn1C(=O)c1cccc([N+](=O)[O-])c1,15,1.1,0.9,-5,1
CCCCCC1(C)NC(=S)N(c2ccccc2)N1 (centres undefined),4,1,2*,5,3.1*
O=Cc1c(OCc2ccccc2)ccc2ccccc12,-3,1,1,-4,1
O=[N+]([O-])c1ccccc1NC(=S)N/N=C/c1ccc(O)c(O)c1,85*,0.8,0.5,20,1
O=C(Cc1ccccc1)N/N=C/c1ccc2c(c1)OCO2,3,1,1,5,1
Cc1cc(NC(=O)COC(=O)c2cccc(O)c2)no1,52*,1,1,-1,1
CCOc1ccc(/C=C/C(=O)c2cc(Br)ccc(=O)c2O)cc1,14,0.9,1.6,8,2*
CN1CCc2cc(Cl)c(O)cc2[C@@H](c2ccccc2)C1,-1,1,1,1,1
SMILES,TNAP inh noacc,TNAP act hiacc,PMI activator,TNAP inh hi DEA,PMI act satM6P
Cc1ccc(CN2CCN(/N=C\C=C\c3ccccc3)CC2)cc1,-12,1,1,-2,1
O=c1c2ccccc2cnn1Cc1n[nH]c(=S)n1-c1ccc(F)c(Cl)c1,1,1,1,-4,1
Cc1n[nH]c(C)c1S(=O)(=O)NCCc1ccc(Cl)cc1,61*,1,1,-3,1
CCOC(=O)c1sc(NN=C(C(=O)OC)C(=O)OC)c(C(=O)OCC)c1C,-11,0.7,1,30,1
Cc1cc(O)c(/C=N/Nc2ccc(F)cc2)c(=O)o1,-14,1,1.7,-4,2.3*
CCOc1cc(/C=N/O)ccc1OS(=O)(=O)c1ccc(C)cc1,0,1,0.8,-1,0.8
COc1ccc(C(=O)N/N=C/c2cc3ccccc3[nH]c2=S)cc1,10,1,1.7,2,2*
COc1cc(/C=N/NC(=O)CC#N)cc(Br)c1O,-13,1,0.9,0,0.9
CC/C(=C/c1sc2ccccc2[n+]1CC)SC,-16,1,1.7,-4,2*
COc1ccc(NC(=O)c2cc3c(=O)n4ccccc4nc3n2C)cc1OC,-11,1,1,-4,1
Cc1cc(C)c(C)c(N=Nc2nc3ccccc3n2C)c1C,4,0.9,0.8,13,0.8
C/C(=N\NC(=O)c1cccc(N/N=C(\C)c2ccccc2)c1)c1ccccc1,8,1,1.8,0,2.7*
COc1ccccc1N1CCN(/N=C/c2ccc(O)c(O)c2)CC1,54*,1,0.3,1,0.6
CCCSc1n[nH]c(NC(C)=O)n1,96*,1,1,-1,1
Cc1c(NC(=S)N/N=C/C=C/c2ccc([N+](=O)[O-])cc2)c(=O)n(-c2ccccc2)n1C,26,0.8,1.5,22,2.1*
COc1cc(/C=N/NC(=O)c2cc(-c3cccn3C)n[nH]2)cc(OC)c1OC,91*,0.9,0.9,9,0.9
C/C(CC(=O)Nc1ccccc1Br)=N\NC(=O)C(=O)N1CCCC1,66*,1,0.8,4,0.9
CC1CCC(C(=O)NNC(=O)c2cc(-c3ccco3)[nH]n2)CC1 (centres undefined),-82,1,1.1,-1,1
COc1ccc(C(=O)N[C@H](C(=O)N2CCN(c3ccccc3F)CC2)C(C)C)cc1,1,1,0.9,-1,0.9
Cc1ccc(C(=O)Nc2cc([N+](=O)[O-])ccc2C)cc1,-17,1.1,1.1,-5,0.9
CCS(=O)(=O)n1nc(-c2ccccc2)nc1SC,54*,1,1,-4,1
